Reference: ChEMBL document CHEMBL1287653, “Structural modifications on the phenazine N,N'-dioxide-scaffold looking for new selective hypoxic cytotoxins” (Eur J Med Chem, 2010)

Columns and labels:
[1] = system: Calf thymus DNA; experiment: Binding affinity to calf thymus DNA assessed as ratio of final absorbance area to absorbance of compound at 100 uM after 24 hrs by UV spectrophotometer analysis; format: nucleic-acid assay; conditions: Bos taurus
Method in brief: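 Calf thymus DNA in 10 mM Tris-HCl, pH 7.4. Compound stock 10^-4 M (≤5% solvent), diluted with water to 2 × 10^-5 M, then mixed 1:1 with DNA solution. Rotated 24 h; UV spectra taken at 20 °C in a 1-cm cell. Areas of a 20 nm band at λmax at 0 and 24 h; reported as a24/a0.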

[2] = Cytotoxicity against chinese hamster V79 cells assessed as survival fraction under normoxic condition at 20 uM after 7 days by crystal violet staining relative to control; format: cell-based, Cricetulus griseus; conditions: read-out: Activity
Method in brief: (§1)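 Exponential-phase V79 cells trypsinized into gassed suspension culture (2 × 10^4 cells/mL, EMEM, 10% FBS, 10 mM HEPES). Compound added 30 min after gassing began, in duplicate flasks, with a DMSO control; exposure 2 h. Cells then plated for colony formation at 37 °C, 5% CO2, for 7 days and stained with crystal violet. Colonies >64 cells counted; survival = PEtreated/PEcontrol × 100; means of two experiments.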

[3] = system: V79; experiment: Cytotoxicity against chinese hamster V79 cells assessed as survival fraction under hypoxic condition at 20 uM after 7 days by crystal violet staining relative to control; format: functional, Cricetulus griseus
Method in brief: (§2)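 V79 Chinese hamster lung fibroblasts grown in EMEM with 10% FBS, then set up as suspension cultures (2 × 10^4 cells/mL, EMEM, 10% FBS, 10 mM HEPES) under simulated hypoxic gassing. Compound in DMSO added 30 min after gassing began, duplicate flasks per dose, 2 h exposure. Cells then plated and grown 7 days at 37 °C, stained with crystal violet, and colonies >64 cells counted. Survival = PEtreated/PEcontrol × 100.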

[4] = Cytotoxicity against chinese hamster V79 cells assessed as survival fraction under normoxic condition at 10 uM after 7 days by crystal violet staining relative to control; format: cell-based, Cricetulus griseus; conditions: read-out: Activity; method in brief: as §1
[5] = system: V79; experiment: Cytotoxicity against chinese hamster V79 cells assessed as survival fraction under hypoxic condition at 10 uM after 7 days by crystal violet staining relative to control; format: functional, Cricetulus griseus; method in brief: as §2
[6] = system: Calf thymus DNA; experiment: Binding affinity to calf thymus DNA assessed as fluorescence quenching at 20 uM after 24 hrs by fluorescence spectroscopy analysis; format: nucleic-acid assay; set-up: unit not given here; conditions: Bos taurus
[7] = system: V79; experiment: Cytotoxicity against chinese hamster V79 cells assessed as concentration required to kill 99% cells under hypoxic condition after 7 days by crystal violet staining relative to control; format: functional, Cricetulus griseus; method in brief: as §2
[8] = system: V79; experiment: Hypoxic cytotoxicity ratio, concentration required to kill 99% chinese hamster V79 cells under normoxic condition to hypoxic condition; format: functional, Cricetulus griseus
Method in brief: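 Clonogenic V79 suspension-culture assay run under both air and hypoxic gassing. Cells exposed 2 h in duplicate flasks per dose, then colonies counted after 7 days with crystal violet. Dose–response curves give the dose producing 1% of control survival in each condition. Ratio = air dose divided by hypoxic dose.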

## Cc1cc2c(cc1F)[n+]([O-])c1ccc(O)cc1[n+]2[O-]
[1]
  Ratio: 0.83
[2]
  viability at 168 h, 20 µM: 100%
[3]
  Activity: 95%

## Cc1cc2c(cc1F)[n+]([O-])c1ccc(N)cc1[n+]2[O-]
[1]
  Ratio: 0.85
[2]
  viability at 168 h, 20 µM: 88%
[3]
  Activity: 15%

## [O-][n+]1c2ccc(O)cc2[n+]([O-])c2cc(Cl)c(Cl)cc21
[1]
  Ratio: 0.96
[2]
  viability at 168 h, 20 µM: 1%
[4]
  viability at 168 h, 10 µM: 0%
[3]
  Activity: 0%
[5]
  Activity: 8%

## Cc1ccc2nc3ccc(N)cc3nc2c1
[1]
  Ratio: 0.85
[6]
  Kq: 6.1
[2]
  viability at 168 h, 20 µM: 98%
[3]
  Activity: 100%

## COc1cc(NS(C)(=O)=O)ccc1Nc1c2ccccc2nc2ccccc12
[1]
  Ratio: 0.3

## Nc1ccc2c(c1)[n+]([O-])c1cc(Cl)c(Cl)cc1[n+]2[O-]
[7]
  Activity: 10 µM
[8]
  Ratio: 0.9
[1]
  Ratio: 0.98
[2]
  viability at 168 h, 20 µM: 2%
[4]
  viability at 168 h, 10 µM: 3%
[3]
  Activity: 0%
[5]
  Activity: 18%

## Cc1ccc2c(c1)[n+]([O-])c1cc(O)c3ncccc3c1[n+]2[O-]
[2]
  viability at 168 h, 20 µM: 49%
[3]
  Activity: 46%

## Nc1ccc2c(c1)nc1cc(Br)ccc1[n+]2[O-]
[1]
  Ratio: 0.92
[6]
  Kq: 4.2
[2]
  viability at 168 h, 20 µM: 0%
[3]
  Activity: 0%

## O=C1c2c(O)ccc(O)c2C(=O)c2c(NCCNCCO)ccc(NCCNCCO)c21
[1]
  Ratio: 0

## Nc1ccc2nc3ccc(Br)cc3nc2c1
[1]
  Ratio: 0.9
[6]
  Kq: 7.3
[2]
  viability at 168 h, 20 µM: 0%
[3]
  Activity: 0%

## O=C(CCl)Oc1ccc2c(c1)[n+]([O-])c1cc(Br)ccc1[n+]2[O-]
[2]
  viability at 168 h, 20 µM: 84%
[3]
  Activity: 62%

## CC[n+]1c(-c2ccccc2)c2cc(N)ccc2c2ccc(N)cc21
[1]
  Ratio: 0.5

## [O-][n+]1c2ccc(Br)cc2[n+]([O-])c2cc(OCc3ccccc3)ccc21
[1]
  Ratio: 0.88
[2]
  viability at 168 h, 20 µM: 86%
[3]
  Activity: 90%

## Nc1ccc2c(c1)[n+]([O-])c1cc(F)ccc1[n+]2[O-]
[7]
  Activity: 2.5 µM
[8]
  Ratio: 6.8
[1]
  Ratio: 0.88
[6]
  Kq: 7.8
[2]
  viability at 168 h, 20 µM: 0%
[4]
  viability at 168 h, 10 µM: 30%
[3]
  Activity: 0%
[5]
  Activity: 0%

## CN1CCN(c2ccc3[nH]c(-c4ccc5[nH]c(-c6ccc(O)cc6)nc5c4)nc3c2)CC1
[1]
  Ratio: 0.57

## Cc1ccc2c(c1)nc1cc(N)ccc1[n+]2[O-]
[1]
  Ratio: 0.92
[6]
  Kq: 5.3
[2]
  viability at 168 h, 20 µM: 100%
[3]
  Activity: 100%
